TAAR1 ag: agonists of human TAAR1. activation, % at 3 µM. CHO RD-HGA16 TAAR1, Fluo-8 calcium fluorescence; vehicle wells 0%, saturating PEA agonist 100%. 360,000 compounds, 0.99% hits. AID 624467;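 active = activation above the mean activation of all test compounds in the run plus 3 SD, cut at about 38% in these data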
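Assay system: CHO-derived RD-HGA16 cells with stable Gα16 and human TAAR1; timing: 17-24 h seeding, 75 min 37 °C dye, 30 min RT; read-out: % activation from peak over basal fluorescence ratio, DMSO-to-PEA scaled; measured by: kinetic Fluo-8 calcium fluorescence; benchmarks: low control DMSO, high control PEA (EC100); doses: 3 µM single concentration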
M1 PAM: human CHRM1 positive allosteric modulation; P11229; CHO-K1 hM1, Fluo-8 calcium fluorescence, ACh EC20; 0% = ACh EC20, 100% = maximal ACh; activation, % at 3 µM; 360,000 compounds, 0.088% hits; AID 588819; in the data active = activation above about 19%, passing the limit was not always enough
m5-HT2A agonist: activates the mouse 5-HT2A serotonin receptor | activation, % at 7.6 µM | CHO-K1 mHTR2A beta-arrestin complementation, luminescence; percent of 30 µM serotonin response | AID 624169 | 360,000 compounds, 0.66% hits;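 active = activation above a run cutoff, the mean activation of all tested compounds plus 3 SD, cut at about 14% in these data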
Target sequence (P35363 whole entry, looked up): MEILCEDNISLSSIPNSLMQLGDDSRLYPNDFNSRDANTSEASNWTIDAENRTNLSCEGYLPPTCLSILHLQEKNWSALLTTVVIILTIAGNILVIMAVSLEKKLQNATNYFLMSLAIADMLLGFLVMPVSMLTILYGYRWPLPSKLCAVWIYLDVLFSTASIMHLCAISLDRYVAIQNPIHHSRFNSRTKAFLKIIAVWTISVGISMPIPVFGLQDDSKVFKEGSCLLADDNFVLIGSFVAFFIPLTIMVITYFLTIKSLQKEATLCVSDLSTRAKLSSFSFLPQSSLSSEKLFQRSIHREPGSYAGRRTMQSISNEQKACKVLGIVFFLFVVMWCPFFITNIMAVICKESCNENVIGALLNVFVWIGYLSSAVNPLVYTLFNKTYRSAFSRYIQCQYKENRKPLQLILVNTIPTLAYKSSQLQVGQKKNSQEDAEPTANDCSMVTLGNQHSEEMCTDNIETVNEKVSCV
M1 antag: human CHRM1 antagonism; AID 588852; inhibition, % at 3 µM; 360,000 compounds, 1.3% hits; CHO-K1 hM1, Fluo-8 calcium fluorescence, ACh EC80 antagonist; P11229;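 active = percent inhibition above its own plate's cutoff, namely the mean of that plate's compound wells plus 3 SD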;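 note: peak over basal fluorescence ratio during 140 s after agonist addition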
M1 ag: human M1 muscarinic receptor agonism. P11229. 360,000 compounds, 0.33% hits. AID 588814. activation, % at 3 µM. CHO-K1 hM1, Fluo-8 calcium fluorescence, agonist mode; 0% DMSO, 100% acetylcholine EC100;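 active = activation above the run's mean compound activation plus 3 SD, cut at about 16% in these data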;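 note: peak over basal fluorescence ratio within a 140 s kinetic read after compound addition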
TAAR1 antagonist: human TAAR1 antagonism | CHO RD-HGA16 TAAR1, Fluo-8 calcium fluorescence, antagonist | inhibition, % at 3 µM | 360,000 compounds, 1.5% hits | AID 624466;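 active = inhibition above a per-plate cutoff, the mean inhibition of test compounds on that plate plus 3 SD, cut at about 49% in these data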
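test system = CHO RD-HGA16 cells bearing hTAAR1 | replication = singlicate | controls = DMSO-only wells and EC80 β-PEA-stimulated wells | reagent = EC80 β-phenethylamine stimulus | read-out basis = percent inhibition of PEA-evoked calcium signal, max/basal emission ratio | schedule = seeding 17-24 h prior, 75-min 37 °C, 30-min RT dye loading | signal = kinetic Fluo-8 calcium fluorescence measurement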
TAAR1 ag conf: human TAAR1 agonism, confirmed; shares compounds with TAAR1 ag; CHO RD-HGA16 TAAR1, Fluo-8 calcium fluorescence; scaled: DMSO 0%, maximal phenethylamine 100%; activation, % at 3 µM; 2,400 compounds, 82% hits; AID 651783;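 active = activation above a cutoff set at the run's mean compound activation plus 3 SD, cut at about 39% in these data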
Ga16 nonsel ag: counter-screen for TAAR1 agonists: nonselective agonists in parental cells. CHO-Ga16 parental, Fluo-8 calcium fluorescence; normalized to maximal ATP response, DMSO zero. shares compounds with TAAR1 ag. activation, % at 3 µM. 2,400 compounds, 50% hits;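 active = activation above the run cutoff, the mean activation over all tested wells plus 3 SD, cut at about 12% in these data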
TAAR1 desens: TAAR1 response desensitization, agonist counter-screen. inhibition, % at 3 µM. AID 651951. CHO RD-HGA16 hTAAR1, Fluo-8 calcium, beta-PEA response inhibition. 2,400 compounds, 46% hits. shares compounds with TAAR1 ag;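 active = inhibition above the run cutoff, the mean inhibition of all test compounds plus 3 SD, cut at about 49% in these data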;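 note: beta-PEA stimulus applied at its EC80; loss of beta-PEA calcium signal after compound pretreatment read as receptor desensitization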
Ga16 antag count: nonselective Ga16 antagonism, counter-screen; shares compounds with TAAR1 ag; CHO-Ga16 ATP-induced calcium, Fluo-8 fluorescence; inhibition, % at 3 µM; 2,400 compounds, 39% hits; AID 651952;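 active = inhibition above the plate's mean compound inhibition plus 3 SD, computed per plate, cut at about 22% in these data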
Large screens that a line does not name were inactive (follow-up assays come after a bar, where shown). In the library only some 3.9% were active in any assay of this set; here they are far more common.

COC(=O)C1=C(C)N(Cc2cccc(C(F)(F)F)c2)C(=NCc2ccc(OC)cc2)NC1c1cccc(F)c1 (configuration not stated)	TAAR1 ag 43, TAAR1 antagonist 55 (no result: M1 PAM, m5-HT2A agonist, M1 antag, M1 ag) | TAAR1 ag conf 42 | Ga16 nonsel ag 24 | TAAR1 desens 51 | Ga16 antag count 42
Cn1c(=O)c(=O)n(C)c2cc(N3CCCCC3)c(NS(=O)(=O)c3ccc([N+](=O)[O-])cc3)cc21	none
Cc1cccc(OCCNC(=O)CCNS(=O)(=O)c2ccc3ccccc3c2)c1	none
O=C(Nc1ncc(S(=O)(=O)c2ccc([N+](=O)[O-])cc2)s1)c1ccccc1F	TAAR1 ag 101, M1 antag 32, M1 ag 30, TAAR1 antagonist 59 | TAAR1 ag conf 110 | Ga16 nonsel ag 61 | TAAR1 desens 84 | Ga16 antag count 51
NC(Cc1ccc(C(F)(F)F)cc1)c1csc(Nc2cc(Oc3ccccc3)ncn2)n1 (configuration not stated)	TAAR1 ag 48 | TAAR1 ag conf 38 | Ga16 nonsel ag 21 | TAAR1 desens inactive | Ga16 antag count 38
COc1ccc(-c2[nH]c(-c3ccc(Cl)cc3)nc2SCC(=O)Nc2nccs2)cc1	none
O=C1C(Cl)=C(NCCc2ccccc2)C(=O)c2ccccc21	TAAR1 ag 79, TAAR1 antagonist 67 | TAAR1 ag conf 107 | Ga16 nonsel ag 14 | TAAR1 desens 96 | Ga16 antag count 28
CNS(=O)(=O)c1cc(NC(=O)c2cnc(SC)n2-c2ccccc2)ccc1C	none
COc1ccc(CC(=O)NC(=S)Nc2cccc(C)c2)cc1	TAAR1 ag 82, M1 ag 26, TAAR1 antagonist 49 | TAAR1 ag conf 71 | Ga16 nonsel ag 50 | TAAR1 desens 52 | Ga16 antag count 45
COC(=O)c1nn(-c2ccc(OC)cc2)c(=O)cc1Sc1ccc(C)cc1	none
C=CCN1C(=O)/C(=C/C=C2/N(CC)c3ccc(S(=O)(=O)N(C)C)cc3N2CC)SC1=S	TAAR1 ag 106.6, M1 ag 17.4, TAAR1 antagonist 74.4 | TAAR1 ag conf 90.1 | Ga16 nonsel ag 90.9 | TAAR1 desens 86.8 | Ga16 antag count 87.9
CCCCN(C=O)c1c(CC)nc2ccc(C(=O)N3CCN(c4ccccc4)CC3)cn12	none
NC(COCc1ccccc1)c1csc(NC(=O)Nc2cccc(Cl)c2)n1 (configuration not stated)	TAAR1 ag 58 | TAAR1 ag conf 51 | Ga16 nonsel ag 22 | TAAR1 desens inactive | Ga16 antag count 41
O=S(=O)(c1cccc(Br)c1)N1CCN(c2ncnc3scc(-c4ccccc4)c23)CC1	none
CCc1ccc(C(=O)NNC(=O)c2cccc(N3C(=O)CCC3=O)c2)cc1	none
O=C(NN1C(=O)C2C(c3ccccc3)C=CC(c3ccccc3)C2C1=O)c1cccc(Br)c1 (configuration not stated)	TAAR1 ag 68.7, M1 antag 81.4, TAAR1 antagonist 87.0 | TAAR1 ag conf 78.9 | Ga16 nonsel ag 72.2 | TAAR1 desens 85.1 | Ga16 antag count 81.3
CN1CCC(=C2c3ccccc3C=Cc3ccccc32)CC1	none (no result: M1 PAM, M1 antag, M1 ag)
Cc1nc([N+](=O)[O-])c(SCC(N)=O)n1Cc1ccccc1	none
O=C(NCCO)c1ccc(CSc2nc3ccccc3[nH]2)cc1	none
CC1=CC(C)(C)N(C(=O)c2ccccc2)c2ccc(C)cc21	TAAR1 ag 65.3, M1 ag 27.7, TAAR1 antagonist 52.2 | TAAR1 ag conf 71.0 | Ga16 nonsel ag 42.5 | TAAR1 desens 68.9 | Ga16 antag count 52.5
COc1cc(/C=C2\SC(=O)N(CCN)C2=O)ccc1OS(=O)(=O)c1cc(C)ccc1C	TAAR1 ag 54 | TAAR1 ag conf 72 | Ga16 nonsel ag 29 | TAAR1 desens 57 | Ga16 antag count inactive
CC(OC(=O)c1cc2sccc2n1C)C(=O)NCc1ccc(F)cc1 (configuration not stated)	TAAR1 ag 49.9, TAAR1 antagonist 51.4 | TAAR1 ag conf inactive | Ga16 nonsel ag 17.3 | TAAR1 desens inactive | Ga16 antag count inactive
O=C(Cn1cnc2ccccc21)N/N=C/c1cccs1	none (no result: TAAR1 ag, TAAR1 antagonist) | Ga16 nonsel ag inactive | Ga16 antag count inactive
COc1ccc(Nc2nc(N3CCCC3)c3ccccc3n2)cc1	TAAR1 ag 67 | TAAR1 ag conf 89 | Ga16 nonsel ag inactive | TAAR1 desens 86 | Ga16 antag count inactive
O=[N+]([O-])c1cccc(-c2noc(-c3cccs3)n2)c1	none
CN1C(=O)/C(=C/c2coc3ccc(O)cc3c2=O)SC1=S	none
COc1ccc(CC(N)c2csc(NC(=O)Nc3cccc(C(F)(F)F)c3)n2)cc1 (configuration not stated)	TAAR1 ag 85, TAAR1 antagonist 65 | TAAR1 ag conf 80 | Ga16 nonsel ag 42 | TAAR1 desens 65 | Ga16 antag count 54
O=C(NN1C(=O)C2C(c3ccccc3)C=CC(c3ccccc3)C2C1=O)c1ccccc1 (configuration not stated)	TAAR1 ag 69.8, M1 antag 46.1, TAAR1 antagonist 68.4 | TAAR1 ag conf inactive | Ga16 nonsel ag 12.8 | TAAR1 desens inactive | Ga16 antag count 28.6
CCCOc1ccc(-c2c(C(=O)N/N=C(\C)c3cccs3)nnn2-c2nonc2N)cc1	TAAR1 ag 53.2 | TAAR1 ag conf 55.8 | Ga16 nonsel ag 21.8 | TAAR1 desens inactive | Ga16 antag count inactive
c1ccc([C@H]2CNCCN2CCc2cccc3ccccc23)cc1	TAAR1 ag 54.1 | TAAR1 ag conf 75.9 | Ga16 nonsel ag 20.0 | TAAR1 desens 53.4 | Ga16 antag count 24.3
O=C(O)Cc1ccc(N2N=C(c3ccccc3)CC2=O)cc1	none
COc1ccc(CC(=O)NC(=S)Nc2cccc(CO)c2)cc1	TAAR1 ag 79, M1 ag 29 | TAAR1 ag conf 83 | Ga16 nonsel ag 55 | TAAR1 desens inactive | Ga16 antag count inactive

Source: PubChem (The Scripps Research Institute Molecular Screening Center)
